The text below walks through data of ChEMBL document CHEMBL1122297, “Stereospecific synthesis of chiral metabolites of ifosfamide and their determination in the urine” (J Med Chem, 1983).

Data set [1] is described as follows: Quantity of the metabolite found in the urine of the embryonal rhabdomyosarcoma patients treated with ifosfamide from 2310 mL of urine tested on day 4. As to conditions: human; call rule not given here. The format is ADME. In outline:
(§1)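 Patients received ifosfamide at 2 g per day for 10 days, and daily urine was collected. Urine from days 1 and 2 was dropped because it had been stored at room temperature. Solids were centrifuged off. Supernatant was examined by 31P NMR, and amounts were taken from the electronically integrated spectra.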

Data set [2] can be described thus: Quantity of the metabolite found in the urine of the embryonal rhabdomyosarcoma patients treated with ifosfamide from 1200 mL of urine tested on day 7. The format is ADME. As to conditions: human. In outline:
as §1

Data set [3] in a line: Quantity of the metabolite found in the urine of the embryonal rhabdomyosarcoma patients treated with ifosfamide from 1200 mL of urine tested on day 3. In kind it is ADME, tissue-based. Particulars: human. In outline:
as §1

Data set [4] in a line: Quantity of the metabolite found in the urine of the embryonal rhabdomyosarcoma patients treated with ifosfamide from 1500 mL of urine tested on day 9. The format is ADME. As to conditions: human. Summed up:
as §1

Data set [5] can be described thus: Quantity of the metabolite found in the urine of the embryonal rhabdomyosarcoma patients treated with ifosfamide from 1300 mL of urine tested on day 6. As to conditions: human. In kind it is ADME. In outline:
as §1

A short description of data set [6]: Portion of holoxan excreted in the form of the metabolite from 1500 mL of urine on day 9 was determined in embryonal rhabdomyosarcoma patients treated with ifosfamide. In kind it is ADME, tissue-based. As to conditions: human, in vivo. Summed up: as §1
Data set [7] is described as follows: Portion of holoxan excreted in the form of the metabolite from 1600 mL of urine on day 10 was determined in embryonal rhabdomyosarcoma patients treated with ifosfamide. As to conditions: human, in vivo. The format is ADME, tissue-based. In outline: as §1
A short description of data set [8]: Portion of holoxan excreted in the form of the metabolite from 1300 mL of urine on day 6 was determined in embryonal rhabdomyosarcoma patients treated with ifosfamide. Particulars: human, in vivo. In kind it is ADME. Summed up: as §1
A short description of data set [9]: Portion of holoxan excreted in the form of the metabolite from 1200 mL of urine on day 7 was determined in embryonal rhabdomyosarcoma patients treated with ifosfamide. The format is ADME. Particulars: human, in vivo. In outline: as §1
The nature of data set [10]: Portion of holoxan excreted in the form of the metabolite from 2310 mL of urine on day 4 was determined in embryonal rhabdomyosarcoma patients treated with ifosfamide. As to conditions: human, in vivo. The format is ADME, tissue-based. In outline: as §1
Data set [11] can be described thus: Quantity of the metabolite found in the urine of the embryonal rhabdomyosarcoma patients treated with ifosfamide from 1700 mL of urine tested on day 5. The format is ADME. As to conditions: human. In outline:
as §1

Data set [12] can be described thus: Portion of holoxan excreted in the form of the metabolite from 1300 mL of urine on day 8 was determined in embryonal rhabdomyosarcoma patients treated with ifosfamide. The format is ADME. Particulars: human, in vivo. Summed up:
as §1

Data set [13] in a line: Quantity of the metabolite found in the urine of the embryonal rhabdomyosarcoma patients treated with ifosfamide from 1300 mL of urine tested on day 8. The format is ADME, tissue-based. Particulars: human. In outline:
as §1

Data set [14] can be described thus: Portion of holoxan excreted in the form of the metabolite from 1700 mL of urine on day 5 was determined in embryonal rhabdomyosarcoma patients treated with ifosfamide. In kind it is ADME, tissue-based. As to conditions: human, in vivo. In outline: as §1
A short description of data set [15]: Portion of holoxan excreted in the form of the metabolite from 1200 mL of urine on day 3 was determined in embryonal rhabdomyosarcoma patients treated with ifosfamide. The format is ADME. Particulars: human, in vivo. In outline:
as §1

Data set [16] can be described thus: Quantity of the metabolite found in the urine of the embryonal rhabdomyosarcoma patients treated with ifosfamide from 1600 mL of urine tested on day 10. In kind it is ADME. As to conditions: human. Summed up: as §1
Data set [17] is described as follows: Metabolite of ifosfamide determined in urine; NF-Not found. The format is ADME, tissue-based. Particulars: human.
Data set [18] is described as follows: Active metabolite of ifosfamide determined in humans; A-Active. In kind it is ADME. As to conditions: human.
Data set [19] can be described thus: Percent ratio of the enantiomeric form (+)R extracted from the urine of embryonal rhabdomyosarcoma patients was determined. The format is ADME. As to conditions: human. In outline: (§2)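 Patients were dosed with ifosfamide at 2 g per day for 10 days. Solids were centrifuged out of the urine. The supernatant was extracted with chloroform and with ethyl acetate before the enantiomeric composition was determined, because signals of parent drug and metabolite overlapped in crude concentrated urine.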

The nature of data set [20]: Percent ratio of the enantiomeric form (+)R extracted from the urine of alveolar rhabdomyosarcoma patients was determined. In kind it is ADME, tissue-based. As to conditions: human. In outline: as §2
A short description of data set [21]: Percent ratio of the enantiomeric form (-)S extracted from the urine of alveolar rhabdomyosarcoma patients was determined. The format is ADME, tissue-based. As to conditions: human. In outline: as §2
A short description of data set [22]: Percent ratio of the enantiomeric form (-)S extracted from the urine of embryonal rhabdomyosarcoma patients was determined. Particulars: human. The format is ADME, tissue-based. Summed up:
as §2

Regarding `O=C1CCOP(=O)(NCCCl)N1CCCl` (stereo not drawn) [4-KETOIFOSFAMIDE], the Quantity is 34 mg in data set [1]; 84 mg in data set [2]; 44 mg in [3]; 24 mg in data set [4]; 136 mg in data set [5]; 81 mg in data set [11]. Also, the Quantity in [13] turned out to be 78 mg; in data set [16], 66 mg. Moreover, the Excretion in data set [6] was determined as 100%; in [7] it was 61%; in [8] it was 91.5%; in data set [9], 74%; in [10], 65.5%; in data set [12] it was 61.7%. Moreover, the Excretion in data set [14] is on record as 40.2%; in [15], 39.8%.

Regarding `O=P(O)(NCCCl)NCCCl` [PALIFOSFAMIDE], the figures for the Activity result in data set [17] and in data set [18] were “Not found” and “Active”, respectively.

As to `O=P1(NCCCl)OCCC(O)N1CCCl` (stereo not drawn) [ALDOIFOSFAMIDE], the figures for the Activity entry in data set [17] and in data set [18] were “Not found” and “Active”, respectively.

Take `NP1(=O)OCCCN1CCCl` (stereo not drawn): the Extraction is 27% in data set [19], 13% in data set [20], 87% in data set [21] and 73% in data set [22]. Moreover, the Quantity stood at 163 mg in [1]; 180 mg in [2]; 64 mg in data set [3]; 231 mg in [4]; 243 mg in [5]; 95 mg in [11]. The Quantity in data set [13] is recorded as 130 mg; in data set [16], 160 mg. The Excretion in data set [6] is on record as 100%; in data set [7] it was 61%; in data set [8], 91.5%; in data set [9] it was 74%; in data set [10], 65.5%; in [12], 61.7%. Also, the results for the Excretion in data set [14] and in [15] were 40.2% and 39.8%, respectively.

On to `O=CCCOP(=O)(NCCCl)NCCCl`, for which the Activity result was “Not found” in data set [17] and “Active” in [18].

In the case of `O=C(O)CCOP(=O)(NCCCl)NCCCl`, the Quantity in data set [1] stood at 62 mg; in data set [2], 312 mg; in data set [3], 70 mg; in data set [4], 186 mg; in data set [5], 348 mg; in [11], 70 mg. The Quantity in data set [13] came to 56 mg; in [16], 130 mg. Further, the Excretion in [6] is listed as 100%; in data set [7], 61%; in data set [8] it was 91.5%; in [9], 74%; in data set [10], 65.5%; in data set [12], 61.7%. For the same compound, the Excretion is 40.2% in data set [14] and 39.8% in data set [15].

For the compound `O=P1(NCCCl)OCCCN1CCCl` (stereo not drawn) [IFOSFAMIDE], the Extraction in data set [19] was found to be 55%; in data set [20], 57%; in [21] it was 43%; in [22], 45%. In addition, the Quantity in [1] was 442 mg; in data set [2] it was 432 mg; in data set [3] it was 348 mg; in data set [4], 1100 mg; in [5], 500 mg; in [11], 200 mg. Moreover, the Quantity is 494 mg in [13] and 421 mg in [16]. Further, the Excretion in data set [6] is reported as 100%; in data set [7] it was 61%; in [8], 91.5%; in data set [9] it was 74%; in data set [10], 65.5%; in data set [12] it was 61.7%. Further, the Excretion came out at 40.2% in data set [14] and 39.8% in [15].

On to `O=P1(NCCCl)NCCCO1` (stereo not drawn), for which the Extraction in [19] came to 45%; in [20], 72%; in data set [21] it was 28%; in data set [22], 55%. Moreover, the Quantity came to 432 mg in data set [1]; 348 mg in data set [2]; 198 mg in data set [3]; 310 mg in data set [4]; 434 mg in data set [5]; 258 mg in data set [11]. In addition, the Quantity in data set [13] is given as 338 mg; in [16], 320 mg. Moreover, the Excretion is reported as 100% in [6]; 61% in data set [7]; 91.5% in [8]; 74% in data set [9]; 65.5% in data set [10]; 61.7% in data set [12]. Besides, the Excretion in data set [14] is recorded as 40.2%; in data set [15], 39.8%.
